Laboratory results published in article PMC5320539 (ACS Chemical Biology, 2016).
Entries after “also recorded” stand apart in the source; their conditions may differ. Like-named read-outs stand apart in the source and are kept apart here. Positions of bridges follow the written chain, without caps; N, C: chain ends. Non-standard residues stand in square brackets, D forms with d. Residues, ends and D or L forms follow the SMILES beside them. No end group written: not given here. *: point of attachment. S5 = C=CCCC[C@](C)(N)C(=O)O; code λ = not defined here; Dap = NC[C@H](N)C(=O)O; ClAc = O=C(CCl)*

B8: hBfl-1ΔTm(1–149) (domain or fragment)
chain: MTDCEFGYIYRLAQDYLQCVLQIPQPGSGPSKTSRVLQNVAFSVQKEVEKNLKSCLDNVNVVSVDTARTLFNQVMEKEFEDGIINWGRIVTIFAFEGILIKKLLRQQIAPDVDTYKEISYFVAEFIMNNTGEWIRQNGGWENGFVKKFE

Key:
primary CLL cells = type: cell-based, human; conditions: primary CLL cells alone or cocultured with stroma-NK-tert cells, 48 h
In short: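 Primary CLL cells were taken as PBMC from heparinized patient blood by Ficoll density gradient, using samples >95% CD5+/CD19+. They were cultured in RPMI with 10% heat-inactivated FBS at 3 × 10^5 cells/well, 37 °C, 5% CO2, alone or on bone-marrow NK-tert stroma ([…]), with test compound for 48 h. Cells were gated CD19/CD5 (4 °C, 30 min), stained with DiOC6 (30 min, 37 °C), and analysed by flow cytometry as % SIA.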

[1] = target: Bcl-xL ΔTM (Bcl-xL deletion mutant lacking the transmembrane domain) (human); experiment: DELFIA displacement assay
[2] = target: Recombinant hBcl-2 protein (human); experiment: DELFIA displacement assay
hBfl-1 [3] = target: T1, hBfl-1 (Homo sapiens, UniProt Q16548); experiment: DELFIA displacement of biotinylated BID BH3 peptide from hBfl-1; type: binding; conditions: hBfl-1 versus hMcl-1
T1 sequence (Q16548 with tags, fused parts or gaps): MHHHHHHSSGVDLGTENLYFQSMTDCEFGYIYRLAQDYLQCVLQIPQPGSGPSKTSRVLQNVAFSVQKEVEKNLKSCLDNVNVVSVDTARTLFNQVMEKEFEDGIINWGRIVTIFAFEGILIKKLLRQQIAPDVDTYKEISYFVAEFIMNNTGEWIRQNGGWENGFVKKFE

hBfl-1 [4] = target: T1, hBfl-1; experiment: Covalent adduct formation by SDS gel electrophoresis; type: binding; conditions: hBfl-1 10 μM, equimolar peptide, 15 min to 2 h
In short: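 Synthetic peptide and human Bcl-2 family protein were incubated together at equimolar 10 μM. hBfl-1 (10 μM) was sampled with or without peptide at 15 min, 30 min, 1 h and 2 h. Samples were resolved by SDS-PAGE and stained with Coomassie.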

hBfl-1 [5] = target: T1, hBfl-1; experiment: Isothermal titration calorimetry against hBfl-1; type: binding; conditions: VP-ITC, reverse fashion (protein titrated into compound), 25 °C, PBS + 10% DMSO
hBfl-1ΔTm(1–149) [6] = target: B8; experiment: DELFIA displacement assay
hMcl-1 (172–323) = hMcl-1 (172–323) (human, UniProt Q07820 172-323); experiment: DELFIA displacement assay
hBfl-1ΔTm(1–149) [7] = target: B8; experiment: ITC
[8] = target: 130E7 (covalent hBIM derived BH3 peptide, Ac-λ…-NH2) (human); experiment: ITC
[9] = target: T2, biotin-BID (Biotin-lc-EDIIRNIARHLAQVGDSMDR-NH2) (N-terminal biotin-lc (aminohexanoic acid); C-terminal amide); experiment: DELFIA displacement assay
T2 peptide: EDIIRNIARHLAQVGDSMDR

[10] = target: Bcl-xL ΔTM (Bcl-xL deletion mutant lacking the transmembrane domain) (human); experiment: DELFIA displacement assay; remark: listed apart in the source
[11] = target: Recombinant hBcl-2 protein (human); experiment: DELFIA displacement assay; remark: listed apart in the source
hBfl-1ΔTm(1–149) (human) = target: T3, hBfl-1ΔTm(1–149) (human); experiment: DELFIA displacement assay
T3 chain: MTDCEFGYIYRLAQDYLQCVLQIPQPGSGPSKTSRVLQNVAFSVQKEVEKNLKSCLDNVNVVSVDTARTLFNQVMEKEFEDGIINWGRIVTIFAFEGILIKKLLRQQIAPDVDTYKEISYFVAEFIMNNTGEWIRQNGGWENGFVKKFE

[12] = target: T4, hMcl-1 (172–323) (human), Q07820; experiment: DELFIA displacement assay
T4 chain: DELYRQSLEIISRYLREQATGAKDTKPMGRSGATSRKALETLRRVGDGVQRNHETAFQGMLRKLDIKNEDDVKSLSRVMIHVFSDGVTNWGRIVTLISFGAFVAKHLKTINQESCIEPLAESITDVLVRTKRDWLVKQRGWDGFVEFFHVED

**Q.** For `Nc1nc(F)nc2c1ncn2[C@@H]1O[C@H](CO)[C@@H](O)[C@@H]1O` [fludarabine], which “single agent activity (% SIA), in words” value (primary CLL cells) is on record?
**A.** The value was “limited activity”.

**Q.** Which results are given for NOXA A (Ac-…-NH2) (peptide)?
**A.** IC50 [1]: > 1000 nM; IC50 [2]: > 1000 nM

**Q.** How did the “increased affinity for hBfl-1 over hMcl-1” value (hBfl-1 [3]) turn out when Ac-CATQLRRFGDKLNFRQKLLN-NH2 [hNOXA] was run?
**A.** The value was “over 2 orders of magnitude”.

**Q.** And the “covalent complex with hBfl-1 (SDS-PAGE, Coomassie)” value (hBfl-1 [4])?
**A.** Its value is “formed a covalent complex”.

**Q.** With `CC[C@H](C)[C@H](NC(=O)[C@H](CNC(=O)CCl)NC(C)=O)C(=O)N[C@@H](C)C(=O)N[C@@H](CCC(N)=O)C(=O)N[C@@H](CCC(=O)O)C(=O)N[C@@H](CC(C)C)C(=O)N[C@@H](CCCNC(=N)N)C(=O)N[C@@]1(C)CCC/C=C\CCC[C@@](C)(C(=O)N[C@@H](Cc2ccccc2)C(=O)N[C@@H](CC(N)=O)C(=O)N[C@@H](C)C(=O)N[C@@H](Cc2ccc(O)cc2)C(=O)N[C@@H](Cc2ccc(O)cc2)C(=O)N[C@@H](C)C(=O)N[C@@H](CCCNC(=N)N)C(=O)N[C@@H](CCCNC(=N)N)C(N)=O)NC(=O)[C@H](CC(=O)O)NC(=O)CNC(=O)[C@H]([C@@H](C)CC)NC1=O` [130D11] (Ac-[Dap](ClAc)IAQELR[S5]IGD[S5]FNAYYARR-NH2; staple (Z) 8-12) as the molecule, how does the “ITC KD hBfl-1” value (hBfl-1 [5]) read?
**A.** The value was “not detected; also recorded: no significant binding”.

**Q.** How did the “single agent activity (% SIA), in words” value (primary CLL cells) turn out when `COc1cc([C@@H]2c3cc4c(cc3[C@@H](O[C@@H]3O[C@@H]5CO[C@@H](C)O[C@H]5[C@H](O)[C@H]3O)[C@H]3COC(=O)[C@H]23)OCO4)cc(OC)c1O` [etoposide] was run?
**A.** The value was “limited activity”.

**Q.** For NOXA B (Ac-…-NH2) (peptide), which IC50 [1] is on record?
**A.** Its IC50 is greater than 1000 nM.

**Q.** What about the IC50 [2] of the same molecule?
**A.** Its IC50 is greater than 1000 nM.

B1: hNOXAs (Ac-CATQLRRFGDKLN-NH2) (peptide)
peptide: Ac-CATQLRRFGDKLN-NH2
**Q.** What does the source list for B1?
**A.** IC50 (hBfl-1ΔTm(1–149) [6]): 15 nM; IC50 (hMcl-1 (172–323)): > 1000 nM

B2: C1A_hNOXAs (Ac-AATQLRRFGDKLN-NH2) (peptide)
peptide: Ac-AATQLRRFGDKLN-NH2
**Q.** How did the IC50 (hBfl-1ΔTm(1–149) [6]) turn out when B2 was run?
**A.** Its IC50 is greater than 1000 nM.

**Q.** What about the IC50 (hMcl-1 (172–323)) of the same molecule?
**A.** Its IC50 is greater than 1000 nM.

B3: 130E7 (peptide)
chain: [Dap](ClAc)IAQELRRIGDEFNAYYARR
**Q.** How did the Kd (hBfl-1ΔTm(1–149) [7]) turn out when B3 was run?
**A.** The Kd was 2.6 nM.

B4: cyc_hNOXA (Ac-CATQLRRFGDKLNFRQKLLNLISKLFC-NH2) (peptide)
peptide: Ac-CATQLRRFGDKLNFRQKLLNLISKLFC-NH2
modifications: also: cyclic (cyc_), mode of cyclisation not given here
**Q.** Which results are given for B4?
**A.** IC50 (hBfl-1ΔTm(1–149) [6]): 86 nM; IC50 (hMcl-1 (172–323)): 344 nM

B5: hMcl-1 (172-323), Q07820 172-323 (domain or fragment)
chain: DELYRQSLEIISRYLREQATGAKDTKPMGRSGATSRKALETLRRVGDGVQRNHETAFQGMLRKLDIKNEDDVKSLSRVMIHVFSDGVTNWGRIVTLISFGAFVAKHLKTINQESCIEPLAESITDVLVRTKRDWLVKQRGWDGFVEFFHVED
**Q.** B5 was tested. Which Kd [8] did it give?
**A.** Its Kd is 2 nM.

B6: hNOXA (Ac-CATQLRRFGDKLNFRQKLLN-NH2) (peptide)
peptide: Ac-CATQLRRFGDKLNFRQKLLN-NH2
**Q.** For B6, which IC50 (hBfl-1ΔTm(1–149) [6]) is on record?
**A.** The IC50 was 7.5 nM.

**Q.** What about the IC50 (hMcl-1 (172–323)) of the same molecule?
**A.** Its IC50 is 228 nM.

B7: 130G4 (peptide)
chain: PRRPRRPRRPRRPRR[Dap](ClAc)IAQELRRIGDEFNAYYARR
**Q.** How did the Kd (hBfl-1ΔTm(1–149) [7]) turn out when B7 was run?
**A.** The Kd was 23 nM.

**Q.** Does B8 bind [9]?
**A.** Result: binds

B9: λ_hNOXA (Ac-λ…-NH2) (peptide)
chain: Ac-[code λ]ATQLRRFGDKLNFRQKLLN-NH2
modifications: reading uncertain
**Q.** Which results are given for B9?
**A.** IC50 [10]: > 1000 nM; IC50 [11]: > 1000 nM; IC50 (hBfl-1ΔTm(1–149) (human)): 287 nM; IC50 [12]: 233 nM

B10: NOXA A (Ac-AELPPEFAAQLRKIGDKVYC-NH2) (peptide)
peptide: Ac-AELPPEFAAQLRKIGDKVYC-NH2
**Q.** Which IC50 (hBfl-1ΔTm(1–149) [6]) does the source give for B10 here?
**A.** The IC50 was greater than 1000 nM.

B11: hNOXA (Ac-…-NH2) (peptide)
peptide: Ac-CATQLRRFGDKLNFRQKLLN-NH2
**Q.** Which IC50 [1] does the source give for B11 here?
**A.** The IC50 was greater than 1000 nM.

**Q.** What about the IC50 [2] of the same molecule?
**A.** Its IC50 is greater than 1000 nM.

B12: homo_hNOXA (Ac-h…-NH2) (peptide)
chain: Ac-[code h]ATQLRRFGDKLNFRQKLLN-NH2
**Q.** Which results are given for B12?
**A.** IC50 [10]: > 1000 nM; IC50 [11]: > 1000 nM; IC50 (hBfl-1ΔTm(1–149) (human)): 83 nM; IC50 [12]: 266 nM

B13: hNOXAs (Ac-…-NH2) (peptide)
peptide: Ac-CATQLRRFGDKLN-NH2
**Q.** For B13, which IC50 [1] is on record?
**A.** Its IC50 is greater than 1000 nM.

**Q.** What about the IC50 [2] of the same molecule?
**A.** Its IC50 is greater than 1000 nM.

B14: NOXA B (Ac-PADLKDECAQLRRIGDKVNL-NH2) (peptide)
peptide: Ac-PADLKDECAQLRRIGDKVNL-NH2
**Q.** How did the IC50 (hBfl-1ΔTm(1–149) [6]) turn out when B14 was run?
**A.** Its IC50 is 431 nM.
